The values below come from ChEMBL document CHEMBL4184229, “Synthesis, biological evaluation and docking study of a new series of di-substituted benzoxazole derivatives as selective COX-2 inhibitors and anti-inflammatory agents” (Bioorg Med Chem, 2018).

Data set [1] deals with T1, Prostaglandin G/H synthase 1 (Ovis aries, UniProt P05979).
T1 sequence (P05979 whole entry): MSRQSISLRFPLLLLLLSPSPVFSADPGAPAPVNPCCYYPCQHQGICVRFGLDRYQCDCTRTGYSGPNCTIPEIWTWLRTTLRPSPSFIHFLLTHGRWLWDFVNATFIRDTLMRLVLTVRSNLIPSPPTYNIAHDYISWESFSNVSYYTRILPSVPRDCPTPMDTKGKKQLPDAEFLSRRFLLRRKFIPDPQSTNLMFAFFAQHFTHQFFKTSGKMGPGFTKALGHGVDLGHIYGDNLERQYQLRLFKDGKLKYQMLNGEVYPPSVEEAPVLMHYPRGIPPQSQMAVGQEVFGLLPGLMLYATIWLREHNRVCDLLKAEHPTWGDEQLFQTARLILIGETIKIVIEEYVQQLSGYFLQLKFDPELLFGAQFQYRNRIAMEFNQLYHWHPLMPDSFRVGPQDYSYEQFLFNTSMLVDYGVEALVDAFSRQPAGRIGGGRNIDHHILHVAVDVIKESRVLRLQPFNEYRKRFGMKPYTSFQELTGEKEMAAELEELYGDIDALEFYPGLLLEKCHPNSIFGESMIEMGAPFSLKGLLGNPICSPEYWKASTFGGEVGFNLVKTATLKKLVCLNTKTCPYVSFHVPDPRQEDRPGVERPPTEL
As to the kind of experiment: Inhibition of ovine COX1 assessed as reduction in Prostaglandin production by enzyme immunoassay. The procedure, abridged: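 Enzyme immunoassay kit with ovine COX-1 (human recombinant COX-2 also supplied). Colour intensity read spectrophotometrically; signal is proportional to PG tracer bound to the well and inversely proportional to free PG in the well. Inhibition calculated against control incubations. IC50 taken from the log concentration vs % inhibition curve.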

Data set [2] deals with Rattus norvegicus. Put plainly: Anti-inflammatory activity against carrageenan-induced Wistar albino rat paw edema model assessed as paw edema volume at 20 mg/kg, po pretreated for 30 mins followed by carrageenan-challenge measured immediately by plethysmographic method (reference value: 0.7 ml). Type of data set: functional. (Carrageenan injected into the paw causes an acute inflammation.)

The test system of data set [3] is Rattus norvegicus. As to the kind of experiment: Anti-inflammatory activity against carrageenan-induced Wistar albino rat paw edema model assessed as paw edema volume at 20 mg/kg, po pretreated for 30 mins followed by carrageenan-challenge measured after 3 hrs by plethysmographic method (reference value: 1.14 ml). In kind it is functional.
The subject of data set [4] is Rattus norvegicus. Put plainly: Anti-inflammatory activity against carrageenan-induced Wistar albino rat paw edema model assessed as inhibition of paw edema at 20 mg/kg, po pretreated for 30 mins followed by carrageenan-challenge measured at 1 hr interval for 3 hrs by plethysmographic method relative to control. In kind it is functional. The procedure, abridged:
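Wistar albino rats housed at 25-28 °C, 50–65% relative humidity, 12 h light/dark cycle; five per group. Oral dosing; control group given an equivalent volume of normal saline. Half an hour later, 0.1 ml of 1.0% w/v carrageenan in 0.9% saline injected into the sub-plantar tissue of the hind paw. […] Values taken at 3 h as mean ± SEM; Tukey's test versus control.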

The test system of data set [5] is Rattus norvegicus. As to the kind of experiment: Ulcerogenicity in Wistar albino rat assessed as severity index at 60 mg/kg, po measured after 6 hrs. In kind it is toxicity, organism-based. As to conditions: in vivo.

For orientation: IC50 means the point on the concentration scale where inhibition reaches its midpoint. By inhibition in vivo is commonly meant the drop in the measured response relative to a control, in per cent.

For `COc1ccc(-c2nc3cc(NC(=O)c4cc([N+](=O)[O-])ccc4Cl)ccc3o2)cc1OC`, in data set [1], the IC50 stood at 10.2 µM.
On the same count and under the same terms, with `COc1ccc(-c2nc3cc(NC(=O)c4ccc(Cl)cc4)ccc3o2)cc1OC` the figure was 7.32 µM; with `COc1ccc(-c2nc3cc(NC(=O)c4cccc(Cl)c4)ccc3o2)cc1OC`, 8.82 µM.
As to `COc1ccc(-c2nc3cc(NC(=O)c4ccccc4Cl)ccc3o2)cc1OC`, the Activity in the data set with Rattus norvegicus [2] was determined as 0.66 mL; in the data set on Rattus norvegicus [3], 0.74 mL. For the same compound, the IC50 in data set [1] stood at 1.02 µM. Further, the inhibition in vivo at 20 mg/kg in the data set with Rattus norvegicus [4] was determined as 84.1%. The UI in the data set on Rattus norvegicus [5] came out at 0.8.
Turning to `COc1ccc(C(=O)Nc2ccc3oc(-c4ccc(OC)c(OC)c4)nc3c2)cc1OC`, the IC50 in data set [1] amounted to 8.2 µM.
The same measure, in the same setting: with `COc1ccc(-c2nc3cc(NC(=O)c4cccc(C)c4)ccc3o2)cc1OC` the figure was 5.21 µM.
On the same count and under the same terms, with `COc1ccc(-c2nc3cc(NC(=O)c4ccc(O)cc4)ccc3o2)cc1OC` the figure was 58.2 µM.
Take `COc1cc(OC)cc(C(=O)Nc2ccc3oc(-c4ccc(OC)c(OC)c4)nc3c2)c1`: the figures for the Activity in the data set with Rattus norvegicus [2] and with Rattus norvegicus [3] were 0.67 mL and 0.81 mL, respectively. Further, in data set [1], the IC50 is 6.02 µM. Further, the inhibition in vivo at 20 mg/kg in the data set on Rattus norvegicus [4] is 68.2%. Further, the UI in the data set on Rattus norvegicus [5] is recorded as 2.1.
For `COc1ccc(-c2nc3cc(NC(=O)c4ccc([N+](=O)[O-])cc4Cl)ccc3o2)cc1OC`, in that order: 0.71 mL, 0.77 mL, 5.15 µM, 72.7% and 1.
As for `COc1ccc(-c2nc3cc(NC(=O)c4ccc(C)cc4)ccc3o2)cc1OC`, in data set [1], the IC50 amounted to 7.84 µM.
For `COc1ccc(-c2nc3cc(NC(=O)c4ccc([N+](=O)[O-])cc4)ccc3o2)cc1OC`, the values for the Activity with Rattus norvegicus [2] and with Rattus norvegicus [3] were 0.71 mL and 0.8 mL, respectively. The IC50 in data set [1] came out at 3.23 µM. Further, the inhibition in vivo at 20 mg/kg in the data set with Rattus norvegicus [4] worked out at 79.5%. Moreover, the UI with Rattus norvegicus [5] was 1.8.
Take `COc1ccc(-c2nc3cc(NC(=O)c4ccccc4)ccc3o2)cc1OC`: the IC50 in data set [1] was found to be 6.2 µM.
Same read-out and setting: under `COc1ccc(-c2nc3cc(NC(=O)c4ccccc4Br)ccc3o2)cc1OC` stands 10.1 µM; under `COc1ccc(-c2nc3cc(NC(=O)c4ccccc4C)ccc3o2)cc1OC`, 9.21 µM.
As to `COc1ccc(-c2nc3cc(NC(=O)c4cccc([N+](=O)[O-])c4)ccc3o2)cc1OC`, the Activity in the data set on Rattus norvegicus [2] was found to be 0.57 mL; with Rattus norvegicus [3] it was 0.77 mL. In addition, the IC50 in data set [1] came to 5.52 µM. Besides, in the data set with Rattus norvegicus [4], the inhibition in vivo at 20 mg/kg was 54.5%.
As for `COc1ccc(C(=O)Nc2ccc3oc(-c4ccc(OC)c(OC)c4)nc3c2)cc1`, the IC50 in data set [1] came out at 16.3 µM.
As for `CC(C)Cc1ccc(C(C)C(=O)O)cc1` (configuration not stated) [IBUPROFEN], in the data set on Rattus norvegicus [4], the inhibition in vivo at 20 mg/kg was 65.9%. For the same compound, the UI in the data set with Rattus norvegicus [5] was 2.2.
